One experiment relates to Saccharomyces cerevisiae. Put plainly: Growth inhibition against yeast after 48 hrs by agar plate diffusion assay. The class given is functional, organism-based. The procedure, abridged:
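10 µL sample aliquots applied to 6 mm filter disks placed on inoculated test plates; fungal plates incubated 48 h at temperature optimal for the test organism; activity read from growth inhibition on agar.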

A further experiment has as its system HepG2. Put plainly: Growth inhibition of human HepG2 cells after 48 hrs. The class given is functional. The settings on record: HepG2, 48 h. The procedure, abridged:
(§1)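 Run per NCI guidelines. Cells grown in RPMI 1640 with 10% fetal calf serum, 5% CO2, humidified. Compounds added after 24 h as DMSO solutions at 0.1-10 µg/mL, 0.1% final DMSO, then 48 h further culture. Cell count by sulforhodamine B protein staining. GI50 (50% growth inhibition) and TGI derived.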

The next experiment has as its system AGS. Put plainly: Growth inhibition of human AGS cells after 48 hrs. The class given is functional. The procedure, abridged: as §1
Experiment [1] is described as follows: Growth inhibition of human MCF cells after 48 hrs. The class given is functional. The procedure, abridged:
as §1

Active and inactive are the calls of the source. The rule behind the calls is not given here.

In general, GI50 refers to the concentration that inhibits growth by half. Usually TGI stands for the concentration giving total growth inhibition. Read a high TGI as lower sensitivity of the cells.

Consider `CCCCCCCCCCCCC/C=C\C(=O)N(O)CCCCCNC(=O)CCC(=O)N(O)CCCCCNC(=O)[C@@H]1COC(c2ccccc2O)=N1` [NOCARDICHELIN A], for which the result in the experiment on Saccharomyces cerevisiae was inactive. Moreover, the values for the 50% growth inhibitory concentration (GI50) (with HepG2; in the experiment on AGS; in experiment [1]) were 282 nM, 28.2 nM and 202 nM, respectively. For the same compound, the TGI stood at 471 nM in the experiment on HepG2, 202 nM in the experiment with AGS and 538 nM in experiment [1].

As to `CCCCCCCCCCC/C=C\C(=O)N(O)CCCCCNC(=O)CCC(=O)N(O)CCCCCNC(=O)[C@@H]1COC(c2ccccc2O)=N1` [NOCARDICHELIN B], the outcome in the experiment with Saccharomyces cerevisiae was inactive. In addition, the values for the 50% growth inhibitory concentration (GI50) (in the experiment with HepG2; with AGS; in experiment [1]) were 69.9 nM, 44.7 nM and 1130 nM, respectively. Besides, the total growth inhibition concentration (TGI) in the experiment on HepG2 was 335 nM; in the experiment with AGS, 1500 nM; in experiment [1] it was 3490 nM.

(Values after ChEMBL document CHEMBL1143714, “Nocardichelins A and B, siderophores from Nocardia strain acta 3026” (2007).)
